{"source": "ChEMBL document CHEMBL4627381", "about": "“Licochalcone A Selectively Resensitizes ABCG2-Overexpressing Multidrug-Resistant Cancer Cells to Chemotherapeutic Drugs” (J Nat Prod, 2020)", "key": {"S1 [1]": {"tested_on": "S1", "assay": "Induction of pheophorbide A accumulation in human S1 cells at 20 uM incubated for 1 hr by FACScan flow cytometry", "type": "functional, cell-based", "in_short": "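Cells held drug-free 7 days. 3 × 10^5 cells were suspended in IMDM with 5% FCS and loaded with pheophorbide A (ex 395/em 670 nm) for 1 h, with or without LCA (20 μM for single-concentration accumulation) or Ko143 3 μM as reference. Read immediately by flow cytometry. Efflux inhibition was run over a concentration range; mean ± SD of three experiments.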"}, "NCI-H460 [2]": {"tested_on": "NCI-H460", "assay": "Effect on topotecan-induced cytotoxicity against human H460 cells assessed as fold change in topotecan IC50 at 2 uM after 72 hrs by MTT assay relative to topotecan IC50", "type": "functional", "in_short": "(§1)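 Parental S1 colon and H460 lung cancer cells were exposed for 72 h to a mitoxantrone or topotecan concentration series, with or without modulator at 0.5–3.0 μM, and read by MTT. Fold-reversal is IC50 without modulator divided by IC50 with modulator, taken from dose-response curves of three independent experiments.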"}, "HEK293 [3]": {"tested_on": "HEK293", "assay": "Effect on etoposide-induced cytotoxicity against HEK293 cells assessed as fold change in etoposide IC50 at 2 uM after 72 hrs by CCK8 assay relative to etoposide IC50", "type": "cell-based", "conditions": "human, hek293, 72 h", "in_short": "(§2)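 Reversal assay in parental pcDNA-HEK293 and transfected HEK293 lines (ABCB1 for colchicine, ABCC1 for etoposide, ABCG2 for mitoxantrone/topotecan). Substrate drug series was given with or without nontoxic modulator (0.5, 1.0, 2.0 or 3.0 μM) for 72 h, with a CCK-8 read-out. Fold-reversal is substrate IC50 without modulator divided by IC50 with modulator. Three independent experiments.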"}, "NCI-H460 [4]": {"tested_on": "NCI-H460", "assay": "Effect on mitoxantrone-induced cytotoxicity against human H460 cells assessed as fold change in mitoxantrone IC50 at 1 uM after 72 hrs by MTT assay relative to mitoxantrone IC50", "type": "functional", "in_short": "as §1"}, "S1-M1-80": {"tested_on": "S1-M1-80", "assay": "Induction of apoptosis in human S1-M1-80 cells harboring ABCG2 (unknown origin) assessed as necrotic cells at 10 uM incubated for 48 hrs by annexin V/propidium iodide staining based flow cytometry (reference value: 0.3%)", "type": "functional"}, "S1 [5]": {"tested_on": "S1", "assay": "Induction of apoptosis in human S1 cells assessed as viable cells at 10 uM incubated for 48 hrs in presence of topotecan by annexin V/propidium iodide staining based flow cytometry (reference value: 94.1%)", "type": "functional", "conditions": "S1, 48 h, read-out: Activity"}, "HEK293 [6]": {"tested_on": "HEK293", "assay": "Effect on topotecan-induced cytotoxicity against HEK293 cells assessed as fold change in topotecan IC50 at 2 uM after 72 hrs by CCK8 assay relative to topotecan IC50", "type": "cell-based", "conditions": "human, hek293, 72 h", "in_short": "as §2"}, "[7]": {"biological_target": "T1, Broad substrate specificity ATP-binding cassette transporter ABCG2 (Homo sapiens, UniProt Q9UNQ0)", "T1 sequence (Q9UNQ0 whole entry)": "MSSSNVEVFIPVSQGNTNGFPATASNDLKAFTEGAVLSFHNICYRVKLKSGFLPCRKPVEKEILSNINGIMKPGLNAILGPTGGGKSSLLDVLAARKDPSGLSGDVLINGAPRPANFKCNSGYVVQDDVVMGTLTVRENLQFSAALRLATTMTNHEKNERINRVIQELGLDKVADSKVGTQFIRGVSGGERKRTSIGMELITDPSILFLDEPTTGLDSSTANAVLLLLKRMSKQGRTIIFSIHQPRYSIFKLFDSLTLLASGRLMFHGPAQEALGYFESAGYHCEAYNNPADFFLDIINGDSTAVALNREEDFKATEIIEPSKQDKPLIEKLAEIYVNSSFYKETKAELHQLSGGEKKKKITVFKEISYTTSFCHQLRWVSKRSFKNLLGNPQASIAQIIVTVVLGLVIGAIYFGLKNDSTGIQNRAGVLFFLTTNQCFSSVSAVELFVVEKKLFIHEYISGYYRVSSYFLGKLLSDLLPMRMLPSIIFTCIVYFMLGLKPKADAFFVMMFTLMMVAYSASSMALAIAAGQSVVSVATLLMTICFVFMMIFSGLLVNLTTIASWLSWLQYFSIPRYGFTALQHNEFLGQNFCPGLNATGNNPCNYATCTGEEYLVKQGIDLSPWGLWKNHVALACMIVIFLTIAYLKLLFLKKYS", "assay": "Reversal of ABCG2 (unknown origin)-mediated multidrug resistance in human S1-M1-80 cells assessed as fold-change in mitoxantrone IC50 at 1 uM after 72 hrs by MTT assay relative to mitoxantrone IC50", "type": "cell-based", "conditions": "s1-m1-80, 72 h", "in_short": "(§3)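 MTT readout in S1-M1-80 colon cancer cells (mitoxantrone-selected, held in 80 μM mitoxantrone, then drug-free 7 days before assay). Cells were seeded at 5000/well for 24 h, then given increasing mitoxantrone or topotecan with DMSO or non-toxic modulator for 72 h at 37 °C. IC50 came from fitted dose-response curves (at least three independent experiments). Fold-reversal = IC50 without modulator ÷ IC50 with modulator.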"}, "[8]": {"biological_target": "T2, Multidrug resistance-associated protein 1 (Homo sapiens, UniProt P33527)", "T2 sequence (P33527 whole entry)": "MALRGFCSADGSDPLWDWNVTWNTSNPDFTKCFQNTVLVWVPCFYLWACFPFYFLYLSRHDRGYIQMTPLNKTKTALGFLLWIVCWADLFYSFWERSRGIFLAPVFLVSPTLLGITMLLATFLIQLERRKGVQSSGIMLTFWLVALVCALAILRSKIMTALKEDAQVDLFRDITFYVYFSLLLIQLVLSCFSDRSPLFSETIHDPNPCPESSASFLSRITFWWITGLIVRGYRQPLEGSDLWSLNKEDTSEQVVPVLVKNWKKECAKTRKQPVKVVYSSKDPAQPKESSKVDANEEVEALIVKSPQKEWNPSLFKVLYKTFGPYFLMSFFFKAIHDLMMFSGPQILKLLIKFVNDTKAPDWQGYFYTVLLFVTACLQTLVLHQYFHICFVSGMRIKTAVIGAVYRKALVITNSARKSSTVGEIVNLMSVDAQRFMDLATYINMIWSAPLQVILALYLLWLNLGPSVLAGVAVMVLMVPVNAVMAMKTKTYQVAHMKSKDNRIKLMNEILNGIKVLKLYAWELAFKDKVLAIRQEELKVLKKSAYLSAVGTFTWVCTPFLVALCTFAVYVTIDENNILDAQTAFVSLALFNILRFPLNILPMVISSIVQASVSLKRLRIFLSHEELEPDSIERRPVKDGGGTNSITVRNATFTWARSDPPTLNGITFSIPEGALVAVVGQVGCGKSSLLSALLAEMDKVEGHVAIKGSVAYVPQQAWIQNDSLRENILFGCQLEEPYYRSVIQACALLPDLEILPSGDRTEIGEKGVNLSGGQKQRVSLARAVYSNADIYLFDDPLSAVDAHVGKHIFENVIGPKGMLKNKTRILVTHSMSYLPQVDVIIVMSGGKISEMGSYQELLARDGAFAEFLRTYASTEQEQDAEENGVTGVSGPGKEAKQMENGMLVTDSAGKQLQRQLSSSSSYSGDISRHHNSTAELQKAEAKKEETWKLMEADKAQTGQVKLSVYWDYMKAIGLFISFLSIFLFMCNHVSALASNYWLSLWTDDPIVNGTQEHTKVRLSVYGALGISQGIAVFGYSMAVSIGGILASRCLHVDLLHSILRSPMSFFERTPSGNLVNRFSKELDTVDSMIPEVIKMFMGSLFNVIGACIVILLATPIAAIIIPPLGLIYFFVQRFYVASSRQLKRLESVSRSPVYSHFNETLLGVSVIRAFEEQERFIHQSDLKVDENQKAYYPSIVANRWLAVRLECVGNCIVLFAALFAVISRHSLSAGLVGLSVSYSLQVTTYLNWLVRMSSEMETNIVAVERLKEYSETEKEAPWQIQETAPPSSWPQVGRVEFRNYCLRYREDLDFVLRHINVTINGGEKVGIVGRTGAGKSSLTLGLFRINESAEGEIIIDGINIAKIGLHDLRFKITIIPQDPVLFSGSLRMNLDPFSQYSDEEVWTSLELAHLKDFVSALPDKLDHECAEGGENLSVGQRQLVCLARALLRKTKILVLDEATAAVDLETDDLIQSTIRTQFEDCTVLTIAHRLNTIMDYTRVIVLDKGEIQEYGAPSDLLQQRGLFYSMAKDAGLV", "assay": "Reversal of human ABCC1-mediated multidrug resistance in HEK293/MRP1 cells assessed as fold-change in etoposide IC50 at 3 uM after 72 hrs by CCK8 relative to etoposide IC50", "type": "cell-based", "in_short": "(§4)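 Cells were seeded at 5000/well for 24 h, then given colchicine, etoposide, mitoxantrone or topotecan ± non-toxic modulator (0.5–3.0 μM) for 72 h, with DMSO up to 0.5%. IC50 came from fitted curves (mean ± SD, three experiments). Fold-reversal = IC50 without modulator ÷ IC50 with modulator.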"}, "HEK293 [9]": {"tested_on": "HEK293", "assay": "Effect on etoposide-induced cytotoxicity against HEK293 cells assessed as fold change in etoposide IC50 at 1 uM after 72 hrs by CCK8 assay relative to etoposide IC50", "type": "cell-based", "conditions": "human, hek293, 72 h", "in_short": "as §2"}, "[10]": {"biological_target": "T1, Broad substrate specificity ATP-binding cassette transporter ABCG2", "assay": "Reversal of ABCG2 (unknown origin)-mediated multidrug resistance in human S1-M1-80 cells assessed as fold-change in mitoxantrone IC50 at 3 uM after 72 hrs by MTT assay relative to mitoxantrone IC50", "type": "cell-based", "conditions": "s1-m1-80, 72 h", "in_short": "as §3"}, "[11]": {"biological_target": "ATP-dependent translocase ABCB1 (Homo sapiens, UniProt P08183)", "sequence (P08183 whole entry)": "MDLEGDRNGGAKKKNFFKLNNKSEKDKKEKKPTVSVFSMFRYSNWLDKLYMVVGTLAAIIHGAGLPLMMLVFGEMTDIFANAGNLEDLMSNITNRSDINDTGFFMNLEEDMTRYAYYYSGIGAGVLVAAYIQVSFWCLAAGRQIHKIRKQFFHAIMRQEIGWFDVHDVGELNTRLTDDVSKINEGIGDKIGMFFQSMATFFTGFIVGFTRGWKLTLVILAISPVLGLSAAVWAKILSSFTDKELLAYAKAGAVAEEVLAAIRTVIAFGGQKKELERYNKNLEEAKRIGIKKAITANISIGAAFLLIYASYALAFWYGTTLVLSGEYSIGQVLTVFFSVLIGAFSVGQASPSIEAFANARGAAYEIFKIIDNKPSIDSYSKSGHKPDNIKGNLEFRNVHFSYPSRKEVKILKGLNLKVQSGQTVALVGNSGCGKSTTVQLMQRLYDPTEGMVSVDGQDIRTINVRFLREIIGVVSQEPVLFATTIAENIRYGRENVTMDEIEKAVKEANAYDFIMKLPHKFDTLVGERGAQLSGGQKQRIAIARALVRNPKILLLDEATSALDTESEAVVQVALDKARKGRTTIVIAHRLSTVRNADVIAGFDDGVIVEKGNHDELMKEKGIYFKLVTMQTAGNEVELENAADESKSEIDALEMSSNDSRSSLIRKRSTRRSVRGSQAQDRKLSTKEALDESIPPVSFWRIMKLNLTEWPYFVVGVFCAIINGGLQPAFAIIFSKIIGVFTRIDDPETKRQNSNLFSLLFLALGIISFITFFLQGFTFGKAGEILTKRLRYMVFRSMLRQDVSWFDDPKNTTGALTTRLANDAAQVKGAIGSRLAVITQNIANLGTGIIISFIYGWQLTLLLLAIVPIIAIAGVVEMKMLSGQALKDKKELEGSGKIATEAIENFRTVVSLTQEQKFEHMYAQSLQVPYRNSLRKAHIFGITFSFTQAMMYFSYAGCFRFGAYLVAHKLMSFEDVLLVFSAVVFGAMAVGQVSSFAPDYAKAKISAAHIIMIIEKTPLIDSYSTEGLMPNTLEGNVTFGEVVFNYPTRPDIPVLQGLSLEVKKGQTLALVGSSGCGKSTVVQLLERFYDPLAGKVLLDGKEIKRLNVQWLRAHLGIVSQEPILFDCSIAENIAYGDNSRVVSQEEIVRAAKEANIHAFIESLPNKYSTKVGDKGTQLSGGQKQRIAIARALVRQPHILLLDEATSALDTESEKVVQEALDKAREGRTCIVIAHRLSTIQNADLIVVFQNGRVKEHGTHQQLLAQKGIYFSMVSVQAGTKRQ", "assay": "Reversal of human ABCB1-mediated multidrug resistance in HEK293/MDR19 cells assessed as fold change in colchicine IC50 at 2 uM after 72 hrs by CCK8 relative to colchicine IC50", "type": "cell-based", "in_short": "as §4"}, "[12]": {"biological_target": "T2, Multidrug resistance-associated protein 1", "assay": "Reversal of human ABCC1-mediated multidrug resistance in HEK293/MRP1 cells assessed as fold-change in etoposide IC50 at 0.5 uM after 72 hrs by CCK8 relative to etoposide IC50", "type": "cell-based", "in_short": "as §4"}, "HEK293 [13]": {"tested_on": "HEK293", "assay": "Effect on Colchicine-induced cytotoxicity against HEK293 cells assessed as fold change in colchicine IC50 at 0.5 uM after 72 hrs by CCK8 assay relative to colchicine IC50", "type": "cell-based", "conditions": "human, hek293, 72 h", "in_short": "as §2"}, "HEK293 [14]": {"tested_on": "HEK293", "assay": "Effect on topotecan-induced cytotoxicity against HEK293 cells assessed as fold change in topotecan IC50 at 1 uM after 72 hrs by CCK8 assay relative to topotecan IC50", "type": "cell-based", "conditions": "human, hek293, 72 h", "in_short": "as §2"}, "NCI-H460 [15]": {"tested_on": "NCI-H460", "assay": "Cytotoxicity against human H460 cells after 72 hrs by MTT assay", "type": "functional, cell-based", "conditions": "NCI-H460, 72 h", "in_short": "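Cells seeded at 5000/well, allowed 24 h, then exposed to a concentration series for 72 h at 37 °C in DMSO vehicle (up to 0.5% v/v). HEK293 lines were read with CCK-8 and cancer lines with MTT. IC50 was taken from fitted dose-response curves over at least three independent experiments. Lines were kept drug-free for 7 days before assay.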"}}, "note": "Activity calls are given as the source filed them. The calls are words filed in the database; no cut-off is given here."}
{"smiles": "C=CC(C)(C)c1cc(/C=C/C(=O)c2ccc(O)cc2)c(OC)cc1O", "note": "[LICOAGROCHACONE A]", "values": [{"measurement": "Activity", "setting": "S1 [1]", "result": "inactive"}, {"measurement": "fold change (FC)", "setting": "NCI-H460 [2]", "result": 1.7}, {"measurement": "fold change (FC)", "setting": "HEK293 [3]", "result": 0.7}, {"measurement": "fold change (FC)", "setting": "NCI-H460 [4]", "result": 1.1}, {"measurement": "Activity", "setting": "S1-M1-80", "result": 0.2, "unit": "%"}, {"measurement": "viability at 10 µM", "setting": "S1 [5]", "result": 44.1, "unit": "%"}, {"measurement": "fold change (FC)", "setting": "HEK293 [6]", "result": 1}, {"measurement": "fold change (FC)", "setting": "[7]", "result": 10.8}, {"measurement": "fold change (FC)", "setting": "[8]", "result": 1.1}, {"measurement": "fold change (FC)", "setting": "HEK293 [9]", "result": 0.7}, {"measurement": "fold change (FC)", "setting": "[10]", "result": 48.1}, {"measurement": "fold change (FC)", "setting": "[11]", "result": 0.8}, {"measurement": "fold change (FC)", "setting": "[12]", "result": 1.2}, {"measurement": "fold change (FC)", "setting": "HEK293 [13]", "result": 1}, {"measurement": "fold change (FC)", "setting": "HEK293 [14]", "result": 1}, {"measurement": "IC50", "setting": "NCI-H460 [15]", "result": "10 to 50", "unit": "µM"}]}
